In experiment [1] the target is T1, Growth hormone-releasing hormone receptor (Rattus norvegicus, UniProt Q02644).
T1 sequence (Q02644 whole entry): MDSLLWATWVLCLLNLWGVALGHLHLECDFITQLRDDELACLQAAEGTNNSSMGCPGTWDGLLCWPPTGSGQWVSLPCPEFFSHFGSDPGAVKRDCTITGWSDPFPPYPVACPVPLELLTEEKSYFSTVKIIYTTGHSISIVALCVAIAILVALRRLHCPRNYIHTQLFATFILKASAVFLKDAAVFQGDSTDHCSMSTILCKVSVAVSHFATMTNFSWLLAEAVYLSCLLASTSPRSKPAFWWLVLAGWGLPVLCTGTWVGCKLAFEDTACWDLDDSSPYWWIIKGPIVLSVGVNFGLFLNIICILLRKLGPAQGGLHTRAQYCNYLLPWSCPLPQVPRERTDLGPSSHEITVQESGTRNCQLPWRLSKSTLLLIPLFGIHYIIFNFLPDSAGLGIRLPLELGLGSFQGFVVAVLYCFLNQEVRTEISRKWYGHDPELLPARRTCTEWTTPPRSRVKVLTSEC
As to the kind of experiment: Compound was tested to Inhibit [125I]GRF in rat adenopituitary homogenates. The essentials: (§1)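 Anterior pituitaries from 2-month-old male Sprague-Dawley rats homogenized in ice-cold 50 mM Tris-HCl pH 7.4 with 5 mM MgCl2, 5 mM EDTA. Homogenate (70–75 µg protein) incubated with 35–50 pM [125I-Tyr10]hGRF(1-44)NH2 and peptide at 0–1000 nM in Tris-HCl buffer pH 7.4 with 5 mM EDTA, 5 mM MgCl2, 0.42% BSA, 60 min at 23 °C. Nonspecific binding defined with 2.4 µM rGRF(1-29)NH2. Bound fraction separated by centrifugation and gamma-counted. IC50 fitted with LIGAND. Mean ± SEM of three experiments, each in duplicate or triplicate.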

The target of experiment [2] is T2, Growth hormone-releasing hormone receptor (Rattus norvegicus) (UniProt Q02644).
T2 sequence (whole entry): T1 sequence (Q02644 whole entry)
As to the kind of experiment: Relative affinity compared to hGRF(1-29)NH2. It is filed as functional. The essentials: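 Radioligand competition in rat anterior pituitary homogenate using [125I-Tyr10]hGRF(1-44)NH2 at 35–50 pM and peptides at 0–1000 nM, 60 min at 23 °C. Relative affinity is the binding IC50 expressed as a percentage relative to hGRF(1-29)NH2.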

Another experiment is filed under the species Rattus norvegicus. As to the kind of experiment: Residual concentration after 60 min incubation with pituitary homogenates, in the binding assay conditions, by quantitative HPLC method. Type of experiment: functional. An outline of the steps:
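Peptide at 10 µM incubated with rat pituitary homogenate (150 µg protein/100 µL) in binding-assay conditions at 23 °C for 0 and 60 min. Reaction stopped with cold 50 mM phosphate pH 0.8 and centrifugation. Controls without homogenate accounted for adsorption. Remaining peptide measured by C18 HPLC (0.01% TFA/acetonitrile gradient, UV 214 nm) and peak-area integration.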

For experiment [3], the target named is T1, Growth hormone-releasing hormone receptor. As to the kind of experiment: Compound was tested to Inhibit [125I]-Growth hormone-releasing factor in rat adenopituitary homogenates. The essentials:
as §1

With H-YADAIFTNSYRKVLGLSARKLLQDIMSR-NH2, in experiment [1], the IC50 – broadly, the concentration that inhibits the measured activity by half – is more than 1 µM.

The compound `CC[C@H](C)[C@H](NC(=O)[C@H](C)NC(=O)[C@H](CC(=O)O)NC(=O)[C@H](C)NC(=O)[C@H](Cc1ccc(O)cc1)NC(C)=O)C(=O)N[C@@H](Cc1ccccc1)C(=O)N[C@H](C(=O)N[C@@H](CC(N)=O)C(=O)N[C@@H](CO)C(=O)N[C@@H](Cc1ccc(O)cc1)C(=O)N[C@@H](CCCN=C(N)N)C(=O)N[C@@H](CCCCN)C(=O)N[C@H](C(=O)N[C@@H](CC(C)C)C(=O)NCC(=O)N[C@@H](CCC(N)=O)C(=O)N[C@@H](CC(C)C)C(=O)N[C@@H](CO)C(=O)N[C@@H](C)C(=O)N[C@@H](CCCN=C(N)N)C(=O)N[C@@H](CCCCN)C(=O)N[C@@H](CC(C)C)C(=O)N[C@@H](CC(C)C)C(=O)N[C@@H](CCC(N)=O)C(=O)N[C@@H](CC(=O)O)C(=O)N[C@H](C(=O)N[C@@H](CCSC)C(=O)N[C@@H](CO)C(=O)N[C@@H](CCCN=C(N)N)C(N)=O)[C@@H](C)CC)C(C)C)[C@@H](C)O` returned an Activity in experiment [2] of 32%. This compound also returned a Residual peptide remaining after 60 min in the experiment filed under Rattus norvegicus of 85%.

In experiment [1], H-YADAIFTNSYRKVLGLLQDIMSR-NH2 showed an IC50 of more than 1 µM.

Turning to H-YADAIFTNSYRKVLGQLSARKLLQDIR-NH2, in experiment [2], the Activity was determined as 4.6%. The compound further had a Residual peptide remaining after 60 min in the experiment listed under Rattus norvegicus of 94%.

`CC[C@H](C)[C@H](NC(=O)[C@H](C)NC(=O)[C@H](CC(=O)O)NC(=O)[C@H](C)NC(=O)[C@H](Cc1ccc(O)cc1)NC(=O)CCCCCCCN)C(=O)N[C@@H](Cc1ccccc1)C(=O)N[C@H](C(=O)N[C@@H](CC(N)=O)C(=O)N[C@@H](CO)C(=O)N[C@@H](Cc1ccc(O)cc1)C(=O)N[C@@H](CCCN=C(N)N)C(=O)N[C@@H](CCCCN)C(=O)N[C@H](C(=O)N[C@@H](CC(C)C)C(=O)NCC(=O)N[C@@H](CCC(N)=O)C(=O)N[C@@H](CC(C)C)C(=O)N[C@@H](CO)C(=O)N[C@@H](C)C(=O)N[C@@H](CCCN=C(N)N)C(=O)N[C@@H](CCCCN)C(=O)N[C@@H](CC(C)C)C(=O)N[C@@H](CC(C)C)C(=O)N[C@@H](CCC(N)=O)C(=O)N[C@@H](CC(=O)O)C(=O)N[C@H](C(=O)N[C@@H](CCSC)C(=O)N[C@@H](CO)C(=O)N[C@@H](CCCN=C(N)N)C(N)=O)[C@@H](C)CC)C(C)C)[C@@H](C)O` had an IC50 in experiment [3] of 0.0216 µM. For the same compound, the Activity in experiment [2] came out at 26%. Besides, the Residual peptide remaining after 60 min in the experiment listed under Rattus norvegicus was 100%.

In the case of H-YADAIFTNSYRKGQLSARKLLQDIMSR-NH2, the IC50 in experiment [1] was more than 1 µM.

Regarding H-YADAIFTNSYRKQLSARKLLQDIMSR-NH2, the IC50 in experiment [1] is more than 1 µM.

Compound H-YADAIFTNSYRKVLGQLSARKLLQDIMR-NH2 had an Activity in experiment [2] of 78%. The Residual peptide remaining after 60 min in the experiment listed under Rattus norvegicus amounted to 100%.

In experiment [2], H-YADAIFTNSYRKVLGQLSLLQDIMSR-NH2 returned an Activity of 0.6%. In experiment [1], this compound registered an IC50 of 1 µM.

In experiment [3], H-YADAIFTNSYRVLGQLSARKLLQDIMSR-NH2 yielded an IC50 of 0.836 µM. The compound further yielded an Activity in experiment [2] of 0.7%. The same compound registered a Residual peptide remaining after 60 min in the experiment listed under Rattus norvegicus of 92%.

For H-YADAIFTSYRKVLGQLSARKLLQDIMSR-NH2, the Activity in experiment [2] is 5.9%. Also, in the experiment filed under Rattus norvegicus, the Residual peptide remaining after 60 min is 100%.

Consider H-YADAIFTNSYRKVLGQLSARKLLDIMSR-NH2, for which the Activity in experiment [2] was found to be 12%. In the experiment listed under Rattus norvegicus, this compound displayed a Residual peptide remaining after 60 min of 85%.

Consider H-DAIFTNSYRKVLAQLSARKLLQDIMSR-NH2, for which, in experiment [3], the IC50 was determined as 0.311 µM. Besides, the Activity in experiment [2] is 1.8%. In the experiment filed under Rattus norvegicus, this compound registered a Residual peptide remaining after 60 min of 93%.

With H-ADAIFTSSYRRILGQLYARKLLHEIMNR-NH2, in experiment [2], the Activity came to 13%. The same compound yielded a Residual peptide remaining after 60 min in the experiment filed under Rattus norvegicus of 100%.

The values are drawn from ChEMBL document CHEMBL1126044, “Affinity of human growth hormone-releasing factor (1-29)NH2 analogues for GRF binding sites in rat adenopituitary” (J Med Chem, 1992).
